According to publication PMC4430720 (British Journal of Cancer, 2015):
Like-named read-outs stand apart in the source and are kept apart here. Marks after values point to notes of the source that are not given here. Where a SMILES comes first, the peptide text is derived from it. Bridges are numbered along the chain shown (N, C = ends). [ ]: non-standard residue; d: D form. βAla = NCCC(=O)O

Experiments:
[1] = Pharmacokinetics of unincorporated CIGB-300 in plasma; type: in vivo, human; settings: both groups; highest levels only during the first hour after injection
[2] = system: human cervical cancer SiHa cells; assay: Antitumour activity of different CIGB-300 regimens; type: in vivo, NIH nu/nu nude mice; settings: 200 μg intratumoural per injection, tumour volume by caliper
B23/NPM = assay: In situ B23/NPM expression in tumour biopsies by immunohistochemistry; type: in vivo, human
Outline: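 Paraffin-embedded tumour biopsies were taken before and after the three treatment cycles. After deparaffinisation, sections were immunostained with a human B23/NPM monoclonal primary antibody and a commercial immunostaining kit, developed with peroxidase and counterstained with hematoxylin. Pre/post values were compared by paired Student's t-test or Wilcoxon test, chosen by the Shapiro–Wilk normality result.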

[3] = 2 ml at a single tumour site, ref Soriano-García et al, 2013, cited from earlier work
[4] = system: stage IIB cervical cancer; assay: Therapeutic response by MRI; type: in vivo, human; settings: 1-year follow-up
Outline: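 MRI response was graded by RECIST before and after three peptide cycles, then quarterly for 1 year. Follow-up came after chemoradiotherapy: cisplatin 40 mg m−2 weekly for 6 weeks with 5040 cGy external beam in 28 fractions, then 2600 cGy intracavitary in four fractions. CT and abdominal/gynaecological ultrasonography were used to detect metastasis.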

[5] = system: high-grade squamous intraepithelial lesions; settings: intralesional injections; ref Solares et al, 2009; cited from earlier work
[6] = type: in vivo, NIH nu/nu nude mice; settings: 100 μg 99mTc-radiolabelled CIGB-300 intratumour in 0.2 or 0.5 ml PBS
Outline: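 Female 6–8-week NIH nu/nu mice carried subcutaneous SiHa xenografts (5 × 10^6 cells, right inguinal flank). At 150 mm3, tumours received 100 μg 99mTc-labelled test compound in 0.025, 0.05, 0.2 or 0.5 ml PBS. Planar gamma-camera images were taken immediately and at 0.25, 1, 4, 24, 48 h. Tumour ROI signal was expressed as percent of the total initial image.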

[7] = type: in vivo, human; settings: for Biological half-life (tumour): corrected for radioactive decay; for AUC24 (tumour): tumour uptake curve over 24 h; for Maximum uptake (mg CIGB-300): tumour uptake, two sites 0.5 ml each
Outline: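 The first patient dose was 99mTc-labelled and injected at two equidistant points, ~2 cm deep (0.5 ml each). Whole-body gamma-camera images were taken at 10 min and 1, 2, 4, 8, 12, 24 h, with tumour static views at 3 and 24 h. Uptake was quantified by MIRD methodology, with tumour mass from baseline MRI. Half-life used decay-corrected fits, and AUC used mono/biexponential fits.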

histamine = assay: Histamine levels in plasma; type: in vivo, human; settings: both groups
Outline: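 Stage IIB cervical carcinoma patients received 35 or 70 mg intralesionally. Plasma histamine was measured by commercial EIA before, immediately after, and 5, 15, 30 and 60 min after the first administration. Spearman rank correlation was run between histamine and plasma peptide concentration, and between histamine and allergic-reaction severity.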

[8] = Safety evaluation: local and systemic adverse events; type: in vivo, human; settings: both groups
Outline: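 Patients received 35 or 70 mg intralesionally once daily for three consecutive days at weeks 1, 3 and 5. Local and systemic adverse events and routine laboratory parameters were recorded. Systemic toxicity was followed for 24 h after each dose, with cardiovascular monitoring during injection and vital signs. The probability of exceeding 30% grade 3 events per group was estimated.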

CSCC[C@@H]1NC(=O)[C@H](Cc2c[nH]c3ccccc23)NC(=O)[C@@H](NC(=O)CCNC(=O)[C@H](CCC(N)=O)NC(=O)[C@@H]2CCCN2C(=O)[C@@H]2CCCN2C(=O)[C@H](CCCNC(=N)N)NC(=O)[C@H](CCCNC(=N)N)NC(=O)[C@H](CCCNC(=N)N)NC(=O)[C@H](CCC(N)=O)NC(=O)[C@H](CCCNC(=N)N)NC(=O)[C@H](CCCNC(=N)N)NC(=O)[C@H](CCCCN)NC(=O)[C@H](CCCCN)NC(=O)[C@H](CCCNC(=N)N)NC(=O)CN)CSSC[C@@H](C(=O)O)NC(=O)[C@H]([C@@H](C)O)NC(=O)CNC(=O)[C@H](CC(C)C)NC(=O)[C@H](Cc2c[nH]cn2)NC(=O)[C@H](CCCNC(=N)N)NC(=O)[C@@H]2CCCN2C(=O)[C@H](CO)NC1=O [CIGB-300] (H-GRKKRRQRRRPPQ[βAla]CWMSPRHLGTC-OH; disulfide 15-25; N-terminus and C-terminus assumed)
CIGB-300 levels in blood over time [1]: near undetectable after 8 h
Three cycles of three consecutive daily injections [2]: minimal frequency required to reduce tumour growth
B23/nucleophosmin expression at the nucleoplasm (B23/NPM; after CIGB-300 treatment): not considerably modified
Patients with reduced nucleolar B23/NPM expression after CIGB-300 treatment (B23/NPM; evaluated patients of both groups): 10 out of the 12
Levels of in situ B23/NPM in tumour biopsies, post CIGB-300 (B23/NPM; group I (35 mg), N=6, mean±s.d., baseline 56.0±17.6, Student's t-test p 0.14): 36.4±18.9
Maximum tumour uptake ([3]; 35 mg): 14.9 ± 6.4 mg
Maximum tumour uptake ([3]; 70 mg): 10.4 ± 8.3 mg
Deaths because of disease progression, whole trial ([4]; both groups): four
Deaths because of disease progression, group I ([4]; group I (35 mg)): three
Patients with full histological regression [5]: 19%
Patients with significant colposcopic response [5]: 90%
Previously positive patients with negative human papillomavirus DNA [5]: 48%
CIGB-300 tumour uptake, higher injection volume [6]: worse tumour uptake
Biological half-life (tumour) ([7]; group I 35 mg, N=6, mean±s.d.): 3.9±0.9 (2.6–5.5) h
Biological half-life (tumour) ([7]; group II 70 mg, N=7, mean±s.d.): 6.2±1.9 (3.5–10.1) h
Maximum uptake (mg CIGB-300 per g tumour) ([7]; group II 70 mg, tumour mass estimated by MRI, N=6, mean±s.d.): 1.1±0.8 (0.4–2.7) ^b mg g^−1
Maximum tumour uptake, 70 mg compared with 35 mg ([7]; mean values, P=0.01): two-fold higher
AUC24 (tumour) ([7]; group I 35 mg, N=6, mean±s.d.): 132±72.2 (45.3–235) mg h
AUC24 (tumour) ([7]; group II 70 mg, N=7, mean±s.d.): 385±167 (90.3–646) mg h
Maximum uptake (mg CIGB-300) ([7]; group I 35 mg intralesional, N=6, mean±s.d.): 16.1±8.9 (3.8–27.2) mg
Maximum uptake (mg CIGB-300) ([7]; group II 70 mg intralesional, N=7, mean±s.d.): 31.3±12.9 (9.9–48.7) mg
Time to return of plasmatic histamine to normal levels (1 ng ml^−1) (histamine; after first injection, rapid increase first): 15 min
Overall histamine median when grade 1 allergic-like events occurred (histamine; plasma): 0.7 ng/mL
Overall histamine median when grade 2 allergic-like events occurred (histamine; plasma): 3.5 ng/mL
Blood counts and serum chemistry values, baseline vs post-treatment [8]: no differences
